Laboratory results from ChEMBL document CHEMBL2396571, “Synthesis and biological evaluation of C-glucosides with azulene rings as selective SGLT2 inhibitors for the treatment of type 2 diabetes mellitus: discovery of YM543” (Bioorg Med Chem, 2013).
Calls of active or inactive are those of the source. The calls are words filed in the database; no cut-off is given here.

How the values were obtained:
[1] = target: T1, Sodium/glucose cotransporter 2 (Homo sapiens, UniProt P31639); assay: Inhibition of human SGLT2 expressed in CHO cells assessed as [14C]-methyl-alpha-D-glucopyranoside accumulation; type: cell-based
T1 sequence (P31639 whole entry): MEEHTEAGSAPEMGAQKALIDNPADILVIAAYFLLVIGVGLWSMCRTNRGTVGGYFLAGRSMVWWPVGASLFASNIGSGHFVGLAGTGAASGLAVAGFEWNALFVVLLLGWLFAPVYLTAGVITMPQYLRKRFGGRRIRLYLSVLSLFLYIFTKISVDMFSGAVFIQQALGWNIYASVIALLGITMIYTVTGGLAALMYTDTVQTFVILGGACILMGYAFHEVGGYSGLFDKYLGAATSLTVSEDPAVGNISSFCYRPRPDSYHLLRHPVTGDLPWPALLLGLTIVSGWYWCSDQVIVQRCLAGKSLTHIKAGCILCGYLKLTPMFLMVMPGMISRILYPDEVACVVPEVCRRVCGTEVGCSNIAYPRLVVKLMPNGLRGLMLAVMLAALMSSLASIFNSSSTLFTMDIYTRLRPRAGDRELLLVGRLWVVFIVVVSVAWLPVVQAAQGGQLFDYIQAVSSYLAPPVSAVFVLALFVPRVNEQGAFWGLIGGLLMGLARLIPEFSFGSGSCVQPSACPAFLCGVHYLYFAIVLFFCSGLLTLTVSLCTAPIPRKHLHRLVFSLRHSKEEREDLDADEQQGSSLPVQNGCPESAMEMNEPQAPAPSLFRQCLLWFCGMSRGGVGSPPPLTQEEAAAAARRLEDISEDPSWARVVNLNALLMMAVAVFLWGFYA

[2] = species on record: Homo sapiens; assay: Selectivity ratio of IC50 for human SGLT1 to IC50 for human SGLT2
[3] = Half life in Sprague-Dawley rat at 3 mg/kg, po; type: ADME, organism-based; parameters: dose 3 mg/kg, route oral; settings: in vivo
In short: (§1)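 Male Sprague–Dawley rats, bought at 5–7 weeks of age. A single 1.0 mg/kg intravenous dose or a single 3 mg/kg oral dose was given. Plasma pharmacokinetic parameters were derived: T1/2, CLtot, Vdss, Cmax, Tmax, AUC(0–inf) and oral bioavailability F.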

[4] = Ratio of drug level in kidney to plasma in Sprague-Dawley rat at 1 mg/kg, iv and 3 mg/kg, po; type: ADME, organism-based
In short: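 Male Sprague–Dawley rats received a single 1.0 mg/kg iv or a single 3 mg/kg oral dose. Drug concentration in kidney was compared with that in plasma.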

[5] = test system: Mus musculus; assay: Antihyperglycemic activity in po dosed KK/Ay type-2 diabetic mouse model assessed as increase in urinary glucose excretion measured over 24 hrs; type: functional, organism-based; settings: Urine
[6] = Tmax in Sprague-Dawley rat at 3 mg/kg, po; type: ADME, organism-based; parameters: dose 3 mg/kg, route oral; settings: in vivo; in short: as §1
[7] = test system: Mus musculus; assay: Antihyperglycemic activity in KK/Ay type-2 diabetic mouse model assessed as reduction of blood glucose level at 3 mg/kg, po measured for 8 hrs relative to vehicle-treated control; type: functional; parameters: scale not given: the % may be the effect or the level left
In short: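 KK/Ay mice in the fed condition were given a single oral dose (0.1–3 mg/kg). Blood glucose was followed over time, and suppression of glucose AUC was calculated relative to vehicle. Mean ± SEM, 6 animals per group.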

[8] = AUC (0 to infinity) in Sprague-Dawley rat at 1 mg/kg, iv; type: ADME, organism-based; parameters: time infinity, dose 1 mg/kg, route intravenous; settings: plasma; in short: as §1
[9] = Cmax in Sprague-Dawley rat at 3 mg/kg, po; type: ADME, organism-based; parameters: dose 3 mg/kg, route oral; settings: in vivo; in short: as §1
[10] = test system: Rattus norvegicus; assay: Antihyperglycemic activity in streptozotocin-induced type-1 diabetes mellitus rat model assessed as reduction of blood glucose level at 0.1 to 3 mg/kg, po measured for 8 hrs
[11] = test system: Mus musculus; assay: Antihyperglycemic activity in KK/Ay type-2 diabetic mouse model assessed as increase in urinary glucose excretion at => 0.3 mg/kg, po measured over 12 hrs; type: functional, organism-based; parameters: dose 0.3 mg/kg; settings: Urine
[12] = test system: Rattus norvegicus; assay: Volume of distribution at steady state in Sprague-Dawley rat at 1 mg/kg, iv; type: ADME, organism-based; parameters: dose 1 mg/kg, route intravenous; settings: in vivo; in short: as §1
[13] = Half life in Sprague-Dawley rat at 1 mg/kg, iv; type: ADME, organism-based; parameters: dose 1 mg/kg, route intravenous; settings: in vivo; in short: as §1
[14] = Oral bioavailability in Sprague-Dawley rat at 3 mg/kg; type: ADME, organism-based; settings: in vivo; in short: as §1

Row | IC50 [1] [nM] | Ratio IC50 [2] | SMILES | also measured
1 | 44000 |  | Cc1cc(Cc2cccc([C@@H]3O[C@H](CO)[C@@H](O)[C@H](O)[C@H]3O)c2)c2cccccc1-2 | 
2 | 12000 | > 0.8 | CC(=O)c1c(Cc2cccc([C@@H]3O[C@H](CO)[C@@H](O)[C@H](O)[C@H]3O)c2)cc2cccccc1-2 | 
3 | 5200 | > 1.9 | CCc1c(Cc2cccc([C@@H]3O[C@H](CO)[C@@H](O)[C@H](O)[C@H]3O)c2)cc2cccccc1-2 | 
4 | 970 | > 10 | OC[C@H]1O[C@@H](c2cccc(Cc3cc4cccccc-4c3Cc3ccccc3)c2)[C@H](O)[C@@H](O)[C@@H]1O | 
5 |  | 590 | OC[C@H]1O[C@@H](c2cccc(Cc3cc4cccccc-4c3)c2)[C@H](O)[C@@H](O)[C@@H]1O | 

Further lines, the compound ahead of its results:

Row | SMILES | IC50 [1] [nM] | Ratio IC50 [2] | also measured
6 | COc1ccc(Cc2cc3cccccc-3c2)cc1[C@@H]1O[C@H](CO)[C@@H](O)[C@H](O)[C@H]1O |  | 2100 | 
7 | OC[C@H]1O[C@@H](c2cc(Cc3cc4cccccc-4c3)ccc2O)[C@H](O)[C@@H](O)[C@@H]1O [YM-543 FREE ACID] |  | 280 | half-life [3]: 78 min; Kp [4]: 23; Activity [5]: Dose-dependent effect; Tmax [6]: 30 min; Activity [7]: 56%; AUC(0-inf) [8]: 403 ng·h/mL; Cmax [9]: 101 ng/mL; Activity [10]: Active; Activity [11]: Active; Vdss [12]: 3.36 L/kg; half-life [13]: 54 min; bioavailability [14]: 29%
8 | OC[C@H]1O[C@@H](c2cc(Cc3cc4cccccc-4c3)ccc2Cl)[C@H](O)[C@@H](O)[C@@H]1O | 70 | 200 | 
9 | OC[C@H]1O[C@@H](c2ccc(F)c(Cc3cc4cccccc-4c3)c2)[C@H](O)[C@@H](O)[C@@H]1O | 14 | 610 | 
10 | OC[C@H]1O[C@@H](c2cccc(Cc3ccc4cccc-4cc3)c2)[C@H](O)[C@@H](O)[C@@H]1O |  | 230 | 
11 | COc1ccc([C@@H]2O[C@H](CO)[C@@H](O)[C@H](O)[C@H]2O)cc1Cc1cc2cccccc-2c1 | 17 | 35 | 
12 | OC[C@H]1O[C@@H](c2ccc(Cl)c(Cc3cc4cccccc-4c3)c2)[C@H](O)[C@@H](O)[C@@H]1O | 7.9 | 140 | 
13 | OC[C@H]1O[C@@H](c2cc(Cc3cc4cccccc-4c3)ccc2F)[C@H](O)[C@@H](O)[C@@H]1O | 39 | 123 | 
